Source: ChEMBL document CHEMBL1165965, “Synthesis and structure-activity relationships of 1,2,3,4-tetrahydropyrido[2,3-b]pyrazines as potent and selective inhibitors of the anaplastic lymphoma kinase” (Bioorg Med Chem, 2010)

Legend:
[1] = target: Serine/threonine-protein kinase SBK1 (Homo sapiens) (UniProt Q52WX2); assay: Inhibition of SBK1 at 1 uM
[2] = target: Angiopoietin-1 receptor (Homo sapiens) (UniProt Q02763); assay: Inhibition of TIE2 at 1 uM
[3] = target: Mitogen-activated protein kinase 14 (Homo sapiens) (UniProt Q16539); assay: Inhibition of p38-alpha at 1 uM
[4] = target: Proto-oncogene tyrosine-protein kinase Src (Homo sapiens) (UniProt P12931); assay: Inhibition of SRC at 1 uM
[5] = target: T1, MAP kinase-activated protein kinase 5 (Homo sapiens) (UniProt Q8IW41); assay: Inhibition of MAPKAPK5 at 1 uM
T1 sequence (whole entry): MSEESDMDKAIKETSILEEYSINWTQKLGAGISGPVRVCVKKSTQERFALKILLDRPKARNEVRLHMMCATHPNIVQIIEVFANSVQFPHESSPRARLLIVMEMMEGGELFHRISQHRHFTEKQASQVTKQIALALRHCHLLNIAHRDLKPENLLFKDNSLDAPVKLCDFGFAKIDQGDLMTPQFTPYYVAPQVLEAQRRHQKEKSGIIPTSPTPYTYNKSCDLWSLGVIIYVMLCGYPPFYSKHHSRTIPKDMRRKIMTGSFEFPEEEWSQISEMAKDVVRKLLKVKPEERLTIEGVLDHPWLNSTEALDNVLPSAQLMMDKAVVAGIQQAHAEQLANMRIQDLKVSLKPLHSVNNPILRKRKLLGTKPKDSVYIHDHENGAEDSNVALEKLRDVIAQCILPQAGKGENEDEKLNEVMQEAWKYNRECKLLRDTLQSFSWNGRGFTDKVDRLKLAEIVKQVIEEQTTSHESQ

[6] = target: T2, Mitogen-activated protein kinase kinase kinase 7 (Homo sapiens) (UniProt O43318); assay: Inhibition of TAK1 at 1 uM
T2 sequence (whole entry): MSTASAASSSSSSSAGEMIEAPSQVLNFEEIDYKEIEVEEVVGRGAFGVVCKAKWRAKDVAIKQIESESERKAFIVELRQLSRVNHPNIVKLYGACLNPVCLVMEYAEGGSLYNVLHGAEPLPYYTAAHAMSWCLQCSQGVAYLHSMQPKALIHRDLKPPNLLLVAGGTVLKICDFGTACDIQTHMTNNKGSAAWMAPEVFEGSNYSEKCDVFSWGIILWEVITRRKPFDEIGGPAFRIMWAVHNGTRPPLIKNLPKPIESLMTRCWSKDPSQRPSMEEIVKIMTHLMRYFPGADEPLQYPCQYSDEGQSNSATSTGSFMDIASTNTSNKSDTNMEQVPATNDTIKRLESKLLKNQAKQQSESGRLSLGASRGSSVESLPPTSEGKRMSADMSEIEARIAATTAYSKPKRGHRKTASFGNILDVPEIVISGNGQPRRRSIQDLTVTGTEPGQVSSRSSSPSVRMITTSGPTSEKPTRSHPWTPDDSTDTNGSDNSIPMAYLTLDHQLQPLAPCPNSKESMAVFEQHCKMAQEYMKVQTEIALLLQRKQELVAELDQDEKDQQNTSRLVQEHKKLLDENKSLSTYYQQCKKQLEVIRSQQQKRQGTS

[7] = target: T3, Serine/threonine-protein kinase D1 (Homo sapiens) (UniProt Q15139); assay: Inhibition of PRKD1 at 1 uM
T3 sequence (whole entry): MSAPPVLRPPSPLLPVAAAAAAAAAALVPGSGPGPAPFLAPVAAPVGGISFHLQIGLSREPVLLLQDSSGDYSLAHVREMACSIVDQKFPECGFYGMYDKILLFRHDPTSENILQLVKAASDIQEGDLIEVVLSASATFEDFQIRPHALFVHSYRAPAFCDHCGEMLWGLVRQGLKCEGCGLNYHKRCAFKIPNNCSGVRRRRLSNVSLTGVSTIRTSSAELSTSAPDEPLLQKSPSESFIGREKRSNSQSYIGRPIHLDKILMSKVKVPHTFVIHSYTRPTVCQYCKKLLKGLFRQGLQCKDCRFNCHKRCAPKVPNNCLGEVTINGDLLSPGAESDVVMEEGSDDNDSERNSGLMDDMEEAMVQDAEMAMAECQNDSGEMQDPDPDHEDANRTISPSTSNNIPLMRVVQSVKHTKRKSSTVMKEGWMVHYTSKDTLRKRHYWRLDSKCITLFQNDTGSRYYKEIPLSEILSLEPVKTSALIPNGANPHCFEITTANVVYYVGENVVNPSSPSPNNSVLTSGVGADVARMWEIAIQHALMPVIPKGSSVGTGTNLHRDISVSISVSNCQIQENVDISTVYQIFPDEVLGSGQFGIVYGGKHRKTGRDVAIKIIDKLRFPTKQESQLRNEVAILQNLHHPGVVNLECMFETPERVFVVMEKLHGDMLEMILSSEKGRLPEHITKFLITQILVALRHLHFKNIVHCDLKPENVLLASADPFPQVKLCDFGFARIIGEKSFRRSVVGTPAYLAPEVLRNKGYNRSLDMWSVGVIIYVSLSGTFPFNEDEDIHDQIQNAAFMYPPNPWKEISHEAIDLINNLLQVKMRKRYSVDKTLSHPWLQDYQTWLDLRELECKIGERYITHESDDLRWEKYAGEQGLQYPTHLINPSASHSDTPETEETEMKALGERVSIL

[8] = target: T4, Dual specificity tyrosine-phosphorylation-regulated kinase 2 (Homo sapiens) (UniProt Q92630); assay: Inhibition of DYRK2 at 1 uM
T4 sequence (whole entry): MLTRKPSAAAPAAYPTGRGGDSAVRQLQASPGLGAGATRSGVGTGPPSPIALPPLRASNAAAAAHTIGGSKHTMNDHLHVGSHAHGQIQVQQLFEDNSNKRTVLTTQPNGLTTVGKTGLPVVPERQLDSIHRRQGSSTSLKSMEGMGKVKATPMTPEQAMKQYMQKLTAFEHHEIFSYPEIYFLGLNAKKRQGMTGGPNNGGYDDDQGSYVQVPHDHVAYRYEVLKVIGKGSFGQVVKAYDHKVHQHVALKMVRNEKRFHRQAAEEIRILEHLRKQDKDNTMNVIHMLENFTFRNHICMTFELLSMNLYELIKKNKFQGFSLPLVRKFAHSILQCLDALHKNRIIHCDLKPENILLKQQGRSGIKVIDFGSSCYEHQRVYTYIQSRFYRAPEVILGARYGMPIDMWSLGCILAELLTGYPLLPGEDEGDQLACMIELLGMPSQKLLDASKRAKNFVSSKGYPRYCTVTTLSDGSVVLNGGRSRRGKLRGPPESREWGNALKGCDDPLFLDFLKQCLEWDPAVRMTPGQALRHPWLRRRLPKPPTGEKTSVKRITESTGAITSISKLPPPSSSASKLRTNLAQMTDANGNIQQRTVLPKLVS

[9] = target: Epidermal growth factor receptor (Homo sapiens) (UniProt P04626+P00533+Q15303+P21860); assay: Inhibition of EGFR L747-T751del, Sins mutant at 1 uM; type: protein assay
Procedure, shortened: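 Single-concentration screen using Ambit Bioscience KINOMEscan technology across a panel of 250–400 kinases. Per-kinase inhibition from this screen was summarized as S(90), the fraction of kinases inhibited by more than 90%.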

Sequence of Serine/threonine-protein kinase SBK1 (Homo sapiens) (Q52WX2 whole entry): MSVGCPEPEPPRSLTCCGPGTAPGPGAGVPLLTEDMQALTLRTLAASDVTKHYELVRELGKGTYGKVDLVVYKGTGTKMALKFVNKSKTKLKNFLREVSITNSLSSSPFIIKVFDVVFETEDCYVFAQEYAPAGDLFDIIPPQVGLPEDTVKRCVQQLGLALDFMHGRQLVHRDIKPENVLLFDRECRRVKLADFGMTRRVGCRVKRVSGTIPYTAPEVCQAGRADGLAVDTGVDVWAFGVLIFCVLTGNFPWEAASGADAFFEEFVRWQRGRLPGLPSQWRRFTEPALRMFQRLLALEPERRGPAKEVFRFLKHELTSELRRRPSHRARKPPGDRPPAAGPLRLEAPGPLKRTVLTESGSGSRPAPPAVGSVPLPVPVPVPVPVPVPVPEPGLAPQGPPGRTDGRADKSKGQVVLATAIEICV
Sequence of Angiopoietin-1 receptor (Homo sapiens) (Q02763 whole entry): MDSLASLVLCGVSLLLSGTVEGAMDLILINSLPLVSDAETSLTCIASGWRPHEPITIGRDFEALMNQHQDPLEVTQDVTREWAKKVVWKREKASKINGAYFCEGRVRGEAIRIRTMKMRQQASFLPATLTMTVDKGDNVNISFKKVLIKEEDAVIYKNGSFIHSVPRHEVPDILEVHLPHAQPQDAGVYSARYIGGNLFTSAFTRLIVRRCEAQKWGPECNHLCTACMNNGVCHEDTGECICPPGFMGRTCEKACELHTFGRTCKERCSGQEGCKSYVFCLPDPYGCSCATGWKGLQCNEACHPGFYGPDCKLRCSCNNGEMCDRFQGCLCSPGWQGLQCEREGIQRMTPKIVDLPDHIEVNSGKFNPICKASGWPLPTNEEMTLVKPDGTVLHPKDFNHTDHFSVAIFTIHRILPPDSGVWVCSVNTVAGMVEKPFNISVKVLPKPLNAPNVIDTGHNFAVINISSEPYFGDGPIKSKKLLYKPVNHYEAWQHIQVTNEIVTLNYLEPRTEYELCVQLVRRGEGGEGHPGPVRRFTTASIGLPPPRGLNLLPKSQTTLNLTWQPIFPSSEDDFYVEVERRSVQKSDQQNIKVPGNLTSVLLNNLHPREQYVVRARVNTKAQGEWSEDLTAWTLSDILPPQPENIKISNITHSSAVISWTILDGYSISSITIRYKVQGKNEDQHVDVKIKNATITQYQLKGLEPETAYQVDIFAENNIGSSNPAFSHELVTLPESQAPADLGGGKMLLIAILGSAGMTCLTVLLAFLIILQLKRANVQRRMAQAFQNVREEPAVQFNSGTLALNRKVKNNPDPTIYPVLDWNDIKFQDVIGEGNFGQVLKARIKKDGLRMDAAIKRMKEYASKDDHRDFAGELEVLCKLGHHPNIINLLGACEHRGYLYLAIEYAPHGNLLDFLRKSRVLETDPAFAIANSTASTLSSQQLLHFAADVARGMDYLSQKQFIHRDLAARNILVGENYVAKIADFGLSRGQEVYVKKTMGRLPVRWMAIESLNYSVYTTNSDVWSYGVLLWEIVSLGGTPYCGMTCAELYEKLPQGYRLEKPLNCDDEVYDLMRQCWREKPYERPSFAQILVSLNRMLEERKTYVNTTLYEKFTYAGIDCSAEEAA
Sequence of Proto-oncogene tyrosine-protein kinase Src (Homo sapiens) (P12931 2-536 limits assumed): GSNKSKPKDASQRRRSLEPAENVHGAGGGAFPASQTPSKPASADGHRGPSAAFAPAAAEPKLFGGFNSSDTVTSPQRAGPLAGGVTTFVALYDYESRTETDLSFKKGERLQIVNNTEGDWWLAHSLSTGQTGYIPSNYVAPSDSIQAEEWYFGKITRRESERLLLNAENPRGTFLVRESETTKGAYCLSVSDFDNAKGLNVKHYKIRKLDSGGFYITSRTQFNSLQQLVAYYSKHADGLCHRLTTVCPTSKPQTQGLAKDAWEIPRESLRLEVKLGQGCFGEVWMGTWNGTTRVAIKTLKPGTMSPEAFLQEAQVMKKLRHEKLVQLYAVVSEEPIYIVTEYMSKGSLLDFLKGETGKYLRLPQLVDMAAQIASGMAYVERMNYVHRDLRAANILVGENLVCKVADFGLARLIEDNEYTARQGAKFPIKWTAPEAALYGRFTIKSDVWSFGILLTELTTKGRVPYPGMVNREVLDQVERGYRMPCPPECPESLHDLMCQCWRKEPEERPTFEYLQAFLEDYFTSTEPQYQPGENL
Sequence of Mitogen-activated protein kinase 14 (Homo sapiens) (Q16539 whole entry): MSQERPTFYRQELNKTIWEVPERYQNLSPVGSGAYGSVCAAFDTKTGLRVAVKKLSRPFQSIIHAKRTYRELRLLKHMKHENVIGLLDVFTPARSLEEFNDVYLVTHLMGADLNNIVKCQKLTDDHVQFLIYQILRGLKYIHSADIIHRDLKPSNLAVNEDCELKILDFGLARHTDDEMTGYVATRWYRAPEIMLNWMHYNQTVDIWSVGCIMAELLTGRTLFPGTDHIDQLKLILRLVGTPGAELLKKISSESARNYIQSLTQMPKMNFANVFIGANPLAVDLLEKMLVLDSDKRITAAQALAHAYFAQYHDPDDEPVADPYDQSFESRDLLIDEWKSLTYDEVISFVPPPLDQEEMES

Row | SMILES | inhibition [1] [%] | inhibition [2] [%] | inhibition [3] [%] | inhibition [4] [%] | inhibition [5] [%] | inhibition [6] [%] | inhibition [7] [%] | inhibition [8] [%] | inhibition [9] [%]
1 | CN1CCN(c2ccc(-c3cnc4c(c3)N(Cc3cc(F)ccc3F)CCN4)cn2)CC1 | < 50 | < 50 | < 50 | < 50 | < 50 | < 50 | 67 | < 50 | < 50
2 | CC(=O)N1CCN(c2cc(-c3cnc4c(c3)N(Cc3cc(Cl)ccc3C(F)(F)F)CCN4)ccn2)CC1 | < 50 | < 50 | < 50 | < 50 | < 50 | < 50 | < 50 | < 50 | < 50
3 | CN1CCN(c2ccc(-c3cnc4c(c3)N(Cc3c(F)ccc(F)c3Cl)CCN4)cn2)CC1 | < 50 | < 50 | < 50 | < 50 | < 50 | < 50 | 67 | < 50 | < 50
4 | FC(F)(F)c1ccc(Cl)cc1CN1CCNc2ncc(-c3ccnc(N4CCNCC4)c3)cc21 | < 50 | < 50 | < 50 | < 50 | < 50 | < 50 | < 50 | < 50 | < 50
5 | CN1CCN(c2ccc(-c3cnc4c(c3)N(Cc3cc(Cl)ccc3Cl)CCN4)cn2)CC1 | < 50 | < 50 | < 50 | < 50 | < 50 | < 50 | < 50 | < 50 | < 50
6 | O=C(c1ccc(-c2cnc3c(c2)N(Cc2cc(Cl)ccc2C(F)(F)F)CCN3)cc1)N1CCC(N2CCCC2)CC1 | – | < 50 | < 50 | < 50 | – | – | – | – | < 50
7 | O=C(O)c1ccc(-c2cnc3c(c2)N(Cc2cc(Cl)ccc2C(F)(F)F)CCN3)cc1 | – | < 50 | < 50 | < 50 | – | – | – | – | < 50
8 | CN1CCN(c2ccc(-c3cnc4c(c3)N(Cc3cc(Cl)ccc3C(F)(F)F)CCN4)cn2)CC1 | < 50 | < 50 | < 50 | < 50 | < 50 | < 50 | < 50 | < 50 | < 50
9 | O=C(c1ccc(-c2cnc3c(c2)N(Cc2cc(Cl)ccc2C(F)(F)F)CCN3)cc1)N1CCCCC1 | – | < 50 | < 50 | < 50 | – | – | – | – | < 50
10 | COC1CCN(C(=O)c2ccc(-c3cnc4c(c3)N(Cc3cc(Cl)ccc3C(F)(F)F)CCN4)cc2)CC1 | – | < 50 | < 50 | < 50 | – | – | – | – | < 50
